The source of these data is PubChem BioAssay AID1515 (The Scripps Research Institute Molecular Screening Center, 2009).

Molecules are shown by their SMILES. Hit rate of the full screen: of about 220,000 compounds, about 440 (0.2%) were called active. The full list was thinned out, with actives kept by preference. Values without a mark were called inactive.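 The calls were made as follows: active = inhibition above the campaign mean of all tested compounds plus 3 SD (cut at about 14% in these data); inactive = the rest.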

In this test the target is Serine hydrolase RBBP9 (Homo sapiens) (UniProt O75884). Kind of test: blockers of RBBP9 serine hydrolase labeling – biochemical, fluorescence polarization, FP-Rh probe, HTS, primary screen (AID 1515). Particulars: recombinant RBBP9, FP-Rh probe fluorescence polarization; at 7.94 µM; stronger effect = higher value. In short, it runs like this: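 Test system: recombinant human RBBP9. Quantity: 2.5 µM RBBP9 dispensing solution, before mixing. Detection: FP readout at 525/598 nm. Reagent: Serine-hydrolase probe FP-Rh, 375 nM pre-mixing. Measure: % inhibition. Control set: DMSO-treated enzyme wells and wells lacking RBBP9. Buffer or medium: Tris-NaCl-Pluronic buffer, pH 8.0. Times: preincubation 30 min plus labeling 45 min at 25 °C.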
Sequence of Serine hydrolase RBBP9 (Homo sapiens) (O75884 whole entry, looked up): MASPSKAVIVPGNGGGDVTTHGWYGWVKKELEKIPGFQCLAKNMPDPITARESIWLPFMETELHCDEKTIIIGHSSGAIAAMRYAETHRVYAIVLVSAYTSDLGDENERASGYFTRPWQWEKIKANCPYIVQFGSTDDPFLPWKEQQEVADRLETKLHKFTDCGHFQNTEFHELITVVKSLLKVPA
In general terms: Polarisation of emitted light reports the rotation of a fluorescent probe.
As to `CC(C)NC(=O)C(=O)NCCCOC(C)C`, the inhibition – broadly, the relative decrease from the control value, in per cent – is -0.43%.
For the molecule `O=C(O)c1ccccc1-c1ccccc1C(=O)Nc1nccs1`, the inhibition is -2.01%.
`C=CCn1c(COc2ccccc2F)nnc1SCC(=O)N1CC(=O)Nc2ccccc21`: the inhibition was -3.31%.
The result for `CCC(=O)N1CCCc2ccccc21` reads 16.1% (active); that for `CCOC(=O)c1ccc(N=C2SC(C(=O)NC)CC(=O)N2CCc2ccccc2)cc1` (centres undefined), -5.9%.
To `CC(C)c1ccc(Nc2nnc(SCC(=O)c3nnc(-c4ccccc4)o3)s2)cc1` belongs -10.9%.
On to `O=C(O)Cc1sc(-c2ccc(C(=O)O)cc2)nc1-c1ccccc1`, for which the inhibition was -2.34%.
To `Cc1ccc(C(=O)COC(=O)CCN2C(=O)C3C4CC(C(Br)C4Br)C3C2=O)cc1` (centres undefined) belongs -2.32%.
To `Cn1sc(=O)c2cc(S(=O)(=O)NC3CC3)ccc21` belongs 33.3% (active); to `CC(=O)NC1=NN(C(C)=O)C(C)(CCS(=O)(=O)c2ccc(Cl)c(Cl)c2)S1` (centres undefined), -8.22%.
For the molecule `CCCc1nc2oc3c(OCC)ncnc3c2c2c1COC(C)(C)C2`, the inhibition was -0.01%.
Turning to `Cc1cccc(-c2nc3c(c(SCC(=O)N4CCOCC4)n2)CCCC3)c1`, the inhibition was 11.1%.
As for `Cc1ccc2cc(CCNC(=O)c3c(-c4ccccc4Cl)noc3C)c(=O)[nH]c2c1`, the inhibition was -1.48%.
To `O=C1/C(=C\c2cccnc2)CN(Cc2ccccc2)C/C1=C\c1cccnc1` belongs -6.31%; to `COC(=O)c1cccc(NS(C)(=O)=O)c1`, 2.15%.
As for `COCCn1nnnc1C(c1cc2ccc(OC)cc2[nH]c1=O)N1CCc2ccccc2C1` (centres undefined), the inhibition is 5.71%.
As to `CSCCC(NC(=O)c1ccco1)C(=O)OCC(=O)Nc1ncc(Cl)c(C)c1Cl` (centres undefined), the inhibition was -5.55%.
To `CCSc1ccccc1C(=O)Nc1ccc2c(c1)OCO2` belongs -7.81%.
The result for `O=c1[nH][nH]c(=O)c2cc(N3CCCC3)ccc12` reads 0.44%; that for `CC(C)c1ccc(NC(=S)NNc2ccc(Cl)c(C(=O)O)c2)cc1`, -0.79%.
For the molecule `CC1CCN(C2=NC(=O)/C(=C/c3cn[nH]c3-c3ccccc3)S2)CC1`, the inhibition is -1.8%.
As to `CCOC(=O)NN1C(=O)c2ccccc2NC1c1ccccc1O` (centres undefined), the inhibition was 0.52%.
To `O=C(CNc1ccc(F)cc1F)NC(=O)NCc1ccco1` belongs 5.92%; to `Cc1ccc(C(=O)N2CCN(S(=O)(=O)N3CCOCC3)CC2)cc1`, 0.85%.
Take `COc1ccccc1NC(=O)C1=C(C)NC(=O)NC1c1ccc(C)s1` (centres undefined): the inhibition is -5.66%.
To `O=[N+]([O-])c1c(NCCO)cc(Sc2nc3ccccc3s2)c2nonc12` belongs 16.6% (active); to `CSc1ccccc1NC(=O)CN(C)CC(=O)Nc1ccc(Cl)cc1[N+](=O)[O-]`, 6.47%.
The result for `C=CS(=O)c1sc(Cl)c(N2CCOCC2)c1[N+](=O)[O-]` (centres undefined) reads 17.3% (active).
The result for `O=C(CCC1CCCN(Cc2ccc(O)c(Cl)c2)C1)NCc1ccccc1F` (centres undefined) reads -3.09%; that for `Cc1cccc(C)c1NC(=O)C1CCCN1C(=O)OC(C)(C)C` (centres undefined), -5.32%; that for `COc1ccc(-n2nnnc2SCc2nc(N)nc(N3CCOCC3)n2)cc1`, 14.8% (active).
As to `N#Cc1c(NC(=O)C2CC(Cl)=CCC2C(=O)O)sc2c1CCCCC2` (centres undefined), the inhibition was -6.51%.
The result for `COc1ccc(S(=O)(=O)Nc2ccc(O)c(Sc3nc4ccccc4s3)c2)cc1` reads -4.18%; that for `Cc1occc1C(=O)N1CCCc2ccccc21`, 7.03%.
The result for `O=C(COc1ccc(Cl)cc1)N1CCN(c2cccc(C(F)(F)F)c2)CC1` reads -0.45%.
For `CN1CCNC(=O)C1CC(=O)N1CC=C(c2ccc(F)cc2)CC1` (centres undefined), the inhibition is 1.72%.
The result for `Cc1ccc2nc(SCc3cn4c(C)cc(C)nc4n3)[nH]c2c1` reads -9.49%.
In the case of `COc1ccc(/C=C(\C#N)C(=O)ONC2=NCCCCC2)cc1`, the inhibition is -9.38%.
The result for `CCC(=O)Nc1ccc(C(=O)Nc2cccc(OC)c2)cc1` reads -4.79%.
On to `CCOC(=O)C1=C(N)N2C(=O)C(C)SC2=C(C(=O)OCC)C1c1cc(OC)c(OC)c(OC)c1` (centres undefined), for which the inhibition is 4.66%.
To `CCOc1ccc2[nH]c(=O)c(C(c3nnnn3CCOC)N3CCOCC3)cc2c1` (centres undefined) belongs 15.5% (active); to `COc1ccc(C(=O)NN2C(=O)C3C(c4ccccc4)C=CC(c4ccccc4)C3C2=O)cc1` (centres undefined), -6.27%.
The result for `O=C(CSCc1ccccc1)N1CCc2ccccc21` reads -3.54%; that for `COc1cc(/C=N/NC(=O)c2ccccc2)ccc1OS(=O)(=O)c1ccccc1`, -11.2%.
To `O=C1CC(c2ccccc2)=NN1c1ccc([N+](=O)[O-])cc1` belongs -12.2%.
Consider `CC1=CC(C)(C)N(C(=O)CSc2nnc(-c3ccccc3)o2)c2ccc(C)cc21`, for which the inhibition was -8.58%.
The result for `COc1cccc(NC(=O)NCc2ccc(F)cc2)c1` reads -0.62%.
`COC(=O)Cc1ccc(NC(=S)NCc2ccco2)cc1`: the inhibition was -2.67%.
For the molecule `CC1=NOC(=O)/C1=C\c1ccccc1`, the inhibition is 15.4% (active).
To `COc1ccc2c(c1)CC[C@@H]1[C@@H]2CC[C@]2(C)C(=O)CC[C@@H]12` belongs -1.04%.
To `COc1cccc(-n2nc(C(=O)N3CCN(Cc4ccccc4)CC3)c3ccccc3c2=O)c1` belongs -0.83%; to `O=C1C=CC(=O)N1c1ccc(N2CCCCC2)cc1`, 14.7% (active).
The result for `O=C(C1CCCO1)N1CCN(C(=S)Nc2cccc(Cl)c2)CC1` (centres undefined) reads -9.39%.
As for `Cc1ccc(S(=O)(=O)/N=C(\CN2CCOCC2)N2CCOCC2)cc1`, the inhibition was 5.6%.
Turning to `CCC(C)c1ccc(NC(=S)NCc2ccccn2)cc1` (centres undefined), the inhibition is -8.32%.
The result for `CCNC(=S)N1CCC(c2nc3cc(C)c(C)cc3[nH]2)CC1` reads -6.72%; that for `COc1ccc(C(C[N+](=O)[O-])n2nc(C)cc2C)cc1` (centres undefined), -13.8%.
To `CCN(CC)Cc1nc2sc(C)c(C)c2c(=O)[nH]1` belongs 0.79%.
On to `CCOC(=O)N1CCN(C(=S)Nc2ccc(C)cc2C)CC1`, for which the inhibition was -5.94%.
